{"source": "ChEMBL document CHEMBL3352730", "about": "“Synthesis and effects on cell viability of flavonols and 3-methyl ether derivatives on human leukemia cells” (Eur J Med Chem, 2014)", "key": {"U-937": {"test_system": "U-937", "test": "Increase in DR4 expression in human U937 cells at 10 30 uM after 24 hrs by immunoblotting method", "assay_type": "functional, cell-based", "in_short": "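HL-60 and U937 cells were treated with increasing concentrations for 24 h. Lysates were immunoblotted for TRAIL, DR4 and DR5.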"}, "[1]": {"target": "MAP kinase p38 (Homo sapiens) (UniProt O15264+Q15759+Q16539+P53778)", "test": "Increase in p38 MAPK phosphorylation in human HL60 cells at 10 to 30 uM after 2 to 6 hrs by Western blotting method", "assay_type": "cell-based", "conditions": "HL-60", "in_short": "(§1)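 HL-60 cells were incubated for a time course. Extracts were immunoblotted with phospho-specific antibodies for ERK 1/2, JNK/SAPK and p38MAPK. Membranes were then stripped and reprobed for the total kinases as loading controls.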"}, "HL-60": {"test_system": "HL-60", "test": "Induction of cell cycle arrest in human HL60 cells assessed as accumulation at S phase at 1 uM after 12 hrs by propidium iodide staining based flow cytometry (reference value: 14.7 +/- 0.3%)", "assay_type": "functional"}, "[2]": {"target": "Mitogen-activated protein kinase; ERK1/ERK2 (Homo sapiens) (UniProt P27361+P28482)", "sequence (P27361 whole entry, looked up)": "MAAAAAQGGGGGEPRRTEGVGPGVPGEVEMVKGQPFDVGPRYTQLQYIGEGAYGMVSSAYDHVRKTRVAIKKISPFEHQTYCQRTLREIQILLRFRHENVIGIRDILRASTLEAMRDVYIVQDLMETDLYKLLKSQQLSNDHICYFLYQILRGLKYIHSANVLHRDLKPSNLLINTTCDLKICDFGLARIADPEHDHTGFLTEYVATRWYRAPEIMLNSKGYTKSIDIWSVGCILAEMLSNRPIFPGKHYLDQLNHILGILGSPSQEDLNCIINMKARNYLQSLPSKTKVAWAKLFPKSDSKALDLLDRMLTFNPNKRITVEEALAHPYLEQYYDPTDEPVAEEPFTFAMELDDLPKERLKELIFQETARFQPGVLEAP", "sequence (P28482 whole entry, looked up)": "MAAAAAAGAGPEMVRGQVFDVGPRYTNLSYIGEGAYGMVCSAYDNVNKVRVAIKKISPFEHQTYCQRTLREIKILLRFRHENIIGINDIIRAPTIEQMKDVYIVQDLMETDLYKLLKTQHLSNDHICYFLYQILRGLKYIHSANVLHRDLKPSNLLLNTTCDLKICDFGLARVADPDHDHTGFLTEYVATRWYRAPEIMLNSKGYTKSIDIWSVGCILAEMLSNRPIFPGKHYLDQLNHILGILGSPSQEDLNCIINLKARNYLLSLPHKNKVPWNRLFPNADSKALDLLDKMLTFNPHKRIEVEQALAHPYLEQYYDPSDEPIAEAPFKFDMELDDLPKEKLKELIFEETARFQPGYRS", "test": "Increase in ERK1/2 phosphorylation in human HL60 cells at 10 to 30 uM after 2 to 6 hrs by Western blotting method", "assay_type": "cell-based", "conditions": "HL-60", "in_short": "as §1"}}, "note": "The source made the active and inactive calls. The calls are words filed in the database; no cut-off is given here.", "data": [{"smiles": "O=c1c(O)c(-c2ccc(Br)cc2)oc2ccccc12", "values": [{"measurement": "Activity", "setting": "U-937", "result": "Active"}, {"measurement": "Activity", "setting": "[1]", "result": "Active"}, {"measurement": "Activity", "setting": "HL-60", "result": 15.6, "unit": "%"}, {"measurement": "Activity", "setting": "[2]", "result": "Active"}]}]}
